From ChEMBL document CHEMBL1153548 (Antimicrob Agents Chemother, 2007)
≈ marks a conversion by molar mass, not a printed value.

Key:
[1] = Efflux clearance from middle ear fluid to plasma in Streptococcus pneumoniae WT3-infected Chinchilla lanigera assessed as unbound Km at 40000 ug/kg, iv followed by local dose of 19 ug/kg into intra-middle ear by compartmental microdialysis; assay type: ADME, organism-based
[2] = Efflux clearance from middle ear fluid to plasma in Chinchilla lanigera assessed as unbound Km at 40000 ug/kg, iv followed by local dose of 66 ug/kg into intra-middle ear by compartmental microdialysis; assay type: ADME, organism-based
[3] = Terminal half life in Chinchilla lanigera at 15 mg/kg, iv; assay type: ADME, organism-based; parameters: dose 15 mg/kg, route intravenous; settings: in vivo, read-out: beta t1/2 (converted)
Summary of the method: (§1)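 Conscious, freely moving chinchillas were cannulated in the femoral artery and jugular vein. […] Arterial plasma was taken predose, at time zero and at 10-12 points up to 180 min, then stored at –60°C. Unbound drug was measured by ultrafiltration (1,500 x g, 15 min, 37°C) followed by C18 solid-phase extraction and HPLC.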

[4] = Cmax in Chinchilla lanigera at 15 mg/kg, iv followed by local dose of 13 to 235 ug/kg into intra-middle ear; assay type: ADME, organism-based; parameters: dose 15 mg/kg, route intravenous; settings: in vivo; summary of the method: as §1
Streptococcus pneumoniae [5] = test: Antimicrobial activity against amoxicillin-intermediate resistant Streptococcus pneumoniae; assay type: functional
[6] = Efflux clearance from middle ear fluid to plasma in Chinchilla lanigera assessed as unbound Km at 40000 ug/kg, iv followed by local dose of 19 ug/kg into intra-middle ear by compartmental microdialysis; assay type: ADME, organism-based
Streptococcus pneumoniae [7] = test: Antimicrobial activity against amoxicillin-resistant Streptococcus pneumoniae; assay type: functional
[8] = Cmax in Chinchilla lanigera at 40 mg/kg, iv followed by local dose of 13 to 235 ug/kg into intra-middle ear; assay type: ADME, organism-based; parameters: dose 40 mg/kg, route intravenous; settings: in vivo; summary of the method: as §1
[9] = Efflux clearance from middle ear fluid to plasma in Chinchilla lanigera assessed as unbound Km at 15000 ug/kg, iv followed by local dose of 164 ug/kg into intra-middle ear by compartmental microdialysis; assay type: ADME, organism-based
Streptococcus pneumoniae [10] = test: Antimicrobial activity against Streptococcus pneumoniae WT3 infected in bolus iv dosed Chinchilla lanigera assessed as log reduction in bacterial count within 10 hrs of additional local drug administration into intra-middle ear; assay type: functional
Summary of the method: (§2)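 Awake chinchillas with 50 CFU S. pneumoniae WT3 in 100 µl PBS inoculated into both middle ear bullae. […] MEF (30-100 µl) was drawn at 1 h predose and at 1, 2, 5, 8 and 10 h. It was serially diluted and plated on 5% sheep blood agar at 37°C under 10% CO2, with counts read at 24 and 48 h. Detection threshold was 25 CFU/ml.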

[11] = Efflux clearance from middle ear fluid to plasma in Chinchilla lanigera assessed as unbound Km at 40000 ug/kg, iv followed by local dose of 13 ug/kg into intra-middle ear by compartmental microdialysis; assay type: ADME, organism-based
[12] = Efflux clearance from middle ear fluid to plasma in Streptococcus pneumoniae WT3-infected Chinchilla lanigera assessed as unbound Km at 40000 ug/kg, iv followed by local dose of 96 ug/kg into intra-middle ear by compartmental microdialysis; assay type: ADME, organism-based
[13] = Terminal half life in Chinchilla lanigera at 40 mg/kg, iv; assay type: ADME, organism-based; parameters: dose 40 mg/kg, route intravenous; settings: in vivo, read-out: beta t1/2 (converted); summary of the method: as §1
[14] = Efflux clearance from middle ear fluid to plasma in Chinchilla lanigera assessed as unbound Km at 40000 ug/kg, iv followed by local dose of […] into intra-middle ear by compartmental microdialysis; assay type: ADME, organism-based
Streptococcus pneumoniae [15] = test: Antimicrobial activity against Streptococcus pneumoniae WT3 infected in bolus iv dosed Chinchilla lanigera assessed as log reduction in bacterial count within 5 hrs of additional local drug administration into intra-middle ear; assay type: functional; summary of the method: as §2

Q: Which Km [1] does the source give for `CC1(C)S[C@@H]2[C@H](NC(=O)[C@H](N)c3ccc(O)cc3)C(=O)N2[C@H]1C(=O)O` [AMOXICILLIN] here?
A: The Km was 35.9 µg/mL.

Q: And the Km [2]?
A: Its Km is 54.9 µg/mL.

Q: What about the half-life [3] of the same compound?
A: The half-life was 18 min.

Q: What about the Cmax [4] of the same compound?
A: The Cmax was 111 µg/mL.

Q: What about the MIC (Streptococcus pneumoniae [5]) of the same compound?
A: The MIC was 1 µg/mL (≈ 2.74 µM).

Q: And the Km [6]?
A: The Km was 34 µg/mL.

Q: What about the MIC (Streptococcus pneumoniae [7]) of the same compound?
A: Its MIC is 8 µg/mL (≈ 21.9 µM).

Q: What about the Cmax [8] of the same compound?
A: The Cmax was 8.8 µg/mL.

Q: What about the Km [9] of the same compound?
A: The Km was 17.8 µg/mL.

Q: What about the Activity (Streptococcus pneumoniae [10]) of the same compound?
A: Its Activity is 2.

Q: And the Km [11]?
A: Its Km is 4.5 µg/mL.

Q: And the Km [12]?
A: Its Km is 48.6 µg/mL.

Q: And the half-life [13]?
A: The half-life was 18 min.

Q: And the Km [14]?
A: Its Km is 9.3 µg/mL.

Q: And the Activity (Streptococcus pneumoniae [15])?
A: The Activity was 5.
